# Measurements published in ChEMBL document CHEMBL4433205, “Dual Pharmacophores Explored via Structure-Activity Relationship (SAR) Matrix: Insights into Potent, Bifunctional Opioid Ligand Design” (J Med Chem, 2019).
# The source made the active and inactive calls.
# Biological target: T1, Mu-type opioid receptor (Rattus norvegicus, UniProt P33535)
# Assay: (§1) Agonist activity at rat mu opioid receptor expressed in rat C6 cell membranes assessed as stimulation of [35S]GTPgammaS binding measured after 1 hr
# Type: functional
# Conditions: not given
# How it was run: (§2)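 Membranes (10–20 μg protein/tube) from stably transfected cells incubated 1 h at 25°C in 50 mM Tris-HCl, 100 mM NaCl, 5 mM MgCl2, pH 7.4, with 0.1 nM [35S]-GTPγS, 30 μM GDP and varying test concentrations; filtration, scintillation counting.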
# T1 sequence (P33535 whole entry): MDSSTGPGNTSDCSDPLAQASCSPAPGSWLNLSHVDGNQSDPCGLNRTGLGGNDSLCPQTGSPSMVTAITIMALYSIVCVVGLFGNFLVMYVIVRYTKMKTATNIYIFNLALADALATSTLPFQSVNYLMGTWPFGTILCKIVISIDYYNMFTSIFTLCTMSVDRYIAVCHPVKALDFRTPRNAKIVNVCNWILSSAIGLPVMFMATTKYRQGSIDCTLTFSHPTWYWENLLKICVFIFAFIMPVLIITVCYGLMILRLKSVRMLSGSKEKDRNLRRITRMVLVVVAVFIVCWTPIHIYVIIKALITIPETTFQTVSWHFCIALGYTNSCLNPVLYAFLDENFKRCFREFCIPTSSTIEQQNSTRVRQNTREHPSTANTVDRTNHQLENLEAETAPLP
row,SMILES,EC50 [nM]
1,Cc1cc(O)cc(C)c1C[C@H](N)C(=O)N[C@@H]1CCN(C(=O)C2CC2)c2ccc(Cc3ccc4ccccc4c3)cc21,0.42
2,CC(=O)N1CC[C@@H](NC(=O)[C@@H](N)Cc2c(C)cc(O)cc2C)c2cc(Cc3cnc4ccccc4c3)ccc21.O=C(O)C(F)(F)F,1.1
3,Cc1cc(O)cc(C)c1C[C@H](N)C(=O)N[C@@H]1CCN(C(=O)c2ccccc2)c2ccc(CN3CCc4ccccc4C3)cc21.O=C(O)C(F)(F)F,4.2

# Biological target: Mu-type opioid receptor (Rattus norvegicus) (UniProt P33535)
# Sequence (P33535 whole entry): as above
# Assay: as §1
# Type: functional
# Conditions: not given
# How it was run: as §2
row,SMILES,Activity
1,Cc1cc(O)cc(C)c1C[C@H](N)C(=O)N[C@@H]1CCN(C(=O)c2ccccc2)c2ccc(Cc3ccc4c(c3)OCCO4)cc21.O=C(O)C(F)(F)F,inactive

# Biological target: T2, Delta-type opioid receptor (Rattus norvegicus, UniProt P33533)
# T2 sequence (P33533 whole entry): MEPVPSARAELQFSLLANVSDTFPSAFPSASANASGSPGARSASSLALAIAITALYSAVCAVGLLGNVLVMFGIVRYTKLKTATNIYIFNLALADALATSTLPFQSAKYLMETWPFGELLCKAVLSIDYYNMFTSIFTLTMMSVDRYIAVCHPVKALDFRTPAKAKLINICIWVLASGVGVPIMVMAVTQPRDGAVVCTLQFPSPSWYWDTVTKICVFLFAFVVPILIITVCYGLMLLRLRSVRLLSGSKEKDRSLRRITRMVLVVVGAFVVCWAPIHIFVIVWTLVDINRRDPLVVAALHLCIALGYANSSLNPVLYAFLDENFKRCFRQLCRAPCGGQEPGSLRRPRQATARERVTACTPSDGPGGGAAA
# Assay: Displacement of [3H]diprenorphine from rat delta opioid receptor expressed in rat C6 cell membranes measured after 1 hr by liquid scintillation counting method
# Conditions: not given
row,SMILES,Ki [nM]
1,Cc1cc(O)cc(C)c1C[C@H](N)C(=O)N[C@@H]1CCN(C(=O)c2ccccc2)c2ccc(Cc3ccc4c(c3)OCCO4)cc21.O=C(O)C(F)(F)F,0.22
2,Cc1cc(O)cc(C)c1C[C@H](N)C(=O)N[C@@H]1CCN(C(=O)C2CC2)c2ccc(Cc3ccc4ccccc4c3)cc21,0.37
3,CC(=O)N1CC[C@@H](NC(=O)[C@@H](N)Cc2c(C)cc(O)cc2C)c2cc(Cc3cnc4ccccc4c3)ccc21.O=C(O)C(F)(F)F,0.2
4,Cc1cc(O)cc(C)c1C[C@H](N)C(=O)N[C@@H]1CCN(C(=O)c2ccccc2)c2ccc(CN3CCc4ccccc4C3)cc21.O=C(O)C(F)(F)F,4

# Biological target: Mu-type opioid receptor (Rattus norvegicus) (UniProt P33535)
# Assay: Agonist activity at rat mu opioid receptor expressed in rat C6 glioma cell membranes assessed as stimulation of [35S]GTPgammaS binding measured after 1 hr relative to DAMGO
# Type: functional
# Conditions: not given
row,SMILES,Efficacy
1,Cc1cc(O)cc(C)c1C[C@H](N)C(=O)N[C@@H]1CCN(C(=O)c2ccccc2)c2ccc(Cc3ccc4c(c3)OCCO4)cc21.O=C(O)C(F)(F)F,inactive
2,Cc1cc(O)cc(C)c1C[C@H](N)C(=O)N[C@@H]1CCN(C(=O)C2CC2)c2ccc(Cc3ccc4ccccc4c3)cc21,85%
3,CC(=O)N1CC[C@@H](NC(=O)[C@@H](N)Cc2c(C)cc(O)cc2C)c2cc(Cc3cnc4ccccc4c3)ccc21.O=C(O)C(F)(F)F,76%
4,Cc1cc(O)cc(C)c1C[C@H](N)C(=O)N[C@@H]1CCN(C(=O)c2ccccc2)c2ccc(CN3CCc4ccccc4C3)cc21.O=C(O)C(F)(F)F,93%

# Biological target: T2, Delta-type opioid receptor
# Assay: Agonist activity at rat delta opioid receptor expressed in rat C6 cell membranes assessed as stimulation of [35S]GTPgammaS binding measured after 1 hr
# Type: functional
# Conditions: c6
row,SMILES,EC50
1,Cc1cc(O)cc(C)c1C[C@H](N)C(=O)N[C@@H]1CCN(C(=O)c2ccccc2)c2ccc(Cc3ccc4c(c3)OCCO4)cc21.O=C(O)C(F)(F)F,Not Active
2,Cc1cc(O)cc(C)c1C[C@H](N)C(=O)N[C@@H]1CCN(C(=O)c2ccccc2)c2ccc(CN3CCc4ccccc4C3)cc21.O=C(O)C(F)(F)F,Not Active

# Same assay, conditions: read-out: EC50
row,SMILES,EC50 [nM]
1,Cc1cc(O)cc(C)c1C[C@H](N)C(=O)N[C@@H]1CCN(C(=O)C2CC2)c2ccc(Cc3ccc4ccccc4c3)cc21,1.9
2,CC(=O)N1CC[C@@H](NC(=O)[C@@H](N)Cc2c(C)cc(O)cc2C)c2cc(Cc3cnc4ccccc4c3)ccc21.O=C(O)C(F)(F)F,5.8

# Biological target: T3, Kappa-type opioid receptor (Homo sapiens, UniProt P41145)
# T3 sequence (P41145 whole entry): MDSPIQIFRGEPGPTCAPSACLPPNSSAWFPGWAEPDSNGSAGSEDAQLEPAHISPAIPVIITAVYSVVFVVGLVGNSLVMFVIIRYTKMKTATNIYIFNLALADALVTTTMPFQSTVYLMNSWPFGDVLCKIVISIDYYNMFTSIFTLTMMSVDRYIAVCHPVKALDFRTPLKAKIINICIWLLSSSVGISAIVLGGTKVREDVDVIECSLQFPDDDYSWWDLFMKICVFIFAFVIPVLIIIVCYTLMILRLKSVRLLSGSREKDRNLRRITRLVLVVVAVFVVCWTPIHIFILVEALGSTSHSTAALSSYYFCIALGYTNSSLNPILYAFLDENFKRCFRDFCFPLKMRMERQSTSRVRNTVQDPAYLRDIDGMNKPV
# Assay: Agonist activity at human kappa opioid receptor expressed in CHO cell membranes assessed as stimulation of [35S]GTPgammaS binding to G protein incubated for 1 hr relative to U69,593
# Type: functional
# Conditions: not given
row,SMILES,Efficacy
1,Cc1cc(O)cc(C)c1C[C@H](N)C(=O)N[C@@H]1CCN(C(=O)c2ccccc2)c2ccc(Cc3ccc4c(c3)OCCO4)cc21.O=C(O)C(F)(F)F,60%
2,Cc1cc(O)cc(C)c1C[C@H](N)C(=O)N[C@@H]1CCN(C(=O)C2CC2)c2ccc(Cc3ccc4ccccc4c3)cc21,38%
3,CC(=O)N1CC[C@@H](NC(=O)[C@@H](N)Cc2c(C)cc(O)cc2C)c2cc(Cc3cnc4ccccc4c3)ccc21.O=C(O)C(F)(F)F,inactive
4,Cc1cc(O)cc(C)c1C[C@H](N)C(=O)N[C@@H]1CCN(C(=O)c2ccccc2)c2ccc(CN3CCc4ccccc4C3)cc21.O=C(O)C(F)(F)F,inactive

# Biological target: T1, Mu-type opioid receptor
# Assay: Displacement of [3H]diprenorphine from rat mu opioid receptor expressed in rat C6 cell membranes measured after 1 hr by liquid scintillation counting method
# Conditions: not given
# How it was run: (§3)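 Competition with 0.2 nM [3H]-diprenorphine on membranes (20 μg protein/tube) from stably transfected cells in 50 mM Tris-HCl pH 7.4, 1 h at room temperature with shaking; GF/C filtration, three washes, scintillation counting. Nonspecific binding defined with 10 μM naloxone.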
row,SMILES,Ki [nM]
1,Cc1cc(O)cc(C)c1C[C@H](N)C(=O)N[C@@H]1CCN(C(=O)c2ccccc2)c2ccc(Cc3ccc4c(c3)OCCO4)cc21.O=C(O)C(F)(F)F,1.5
2,Cc1cc(O)cc(C)c1C[C@H](N)C(=O)N[C@@H]1CCN(C(=O)C2CC2)c2ccc(Cc3ccc4ccccc4c3)cc21,0.05
3,CC(=O)N1CC[C@@H](NC(=O)[C@@H](N)Cc2c(C)cc(O)cc2C)c2cc(Cc3cnc4ccccc4c3)ccc21.O=C(O)C(F)(F)F,0.15
4,Cc1cc(O)cc(C)c1C[C@H](N)C(=O)N[C@@H]1CCN(C(=O)c2ccccc2)c2ccc(CN3CCc4ccccc4C3)cc21.O=C(O)C(F)(F)F,0.37

# System: Mus musculus
# Assay: Antinociceptive activity in C57BL/6 mouse assessed as increase in latency to tail withdrawal up to 10 mg/kg, ip administered at 30 mins interval measured during compound dosing by warm water tail withdrawal assay relative to control
# Type: functional
# Conditions: not given
# How it was run: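 Male C57BL/6 mice, 20–30 g, 8–16 weeks. Saline ip, baseline latency 30 min later; then cumulative ip doses 1, 3.2, 10 mg/kg in 5% DMSO/saline at 30 min intervals, latency read 30 min after each. Tail tip (2–3 cm) in 50°C water, 20 s cutoff; expressed as % MPE (MPE = 20 s).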
row,SMILES,MPE
1,Cc1cc(O)cc(C)c1C[C@H](N)C(=O)N[C@@H]1CCN(C(=O)c2ccccc2)c2ccc(Cc3ccc4c(c3)OCCO4)cc21.O=C(O)C(F)(F)F,inactive
2,Cc1cc(O)cc(C)c1C[C@H](N)C(=O)N[C@@H]1CCNc2ccc(Cc3ccccc3)cc21.O=C(O)C(F)(F)F,100%
3,Cc1cc(O)cc(C)c1C[C@H](N)C(=O)N[C@@H]1CCN(C(=O)C2CC2)c2ccc(Cc3ccc4ccccc4c3)cc21,inactive
4,CC(=O)N1CC[C@@H](NC(=O)[C@@H](N)Cc2c(C)cc(O)cc2C)c2cc(Cc3cnc4ccccc4c3)ccc21.O=C(O)C(F)(F)F,60%
5,Cc1cc(O)cc(C)c1C[C@H](N)C(=O)N[C@@H]1CCN(C(=O)c2ccccc2)c2ccc(CN3CCc4ccccc4C3)cc21.O=C(O)C(F)(F)F,inactive

# Biological target: Delta-type opioid receptor (Rattus norvegicus) (UniProt P33533)
# Sequence (P33533 whole entry): as the sequence (P33533 whole entry) above
# Assay: Agonist activity at rat delta opioid receptor expressed in rat C6 cell membranes assessed as stimulation of [35S]GTPgammaS binding incubated for 1 hr relative to DPDPE
# Type: functional
# Conditions: not given
row,SMILES,Efficacy
1,Cc1cc(O)cc(C)c1C[C@H](N)C(=O)N[C@@H]1CCN(C(=O)c2ccccc2)c2ccc(Cc3ccc4c(c3)OCCO4)cc21.O=C(O)C(F)(F)F,inactive
2,Cc1cc(O)cc(C)c1C[C@H](N)C(=O)N[C@@H]1CCN(C(=O)C2CC2)c2ccc(Cc3ccc4ccccc4c3)cc21,32%
3,CC(=O)N1CC[C@@H](NC(=O)[C@@H](N)Cc2c(C)cc(O)cc2C)c2cc(Cc3cnc4ccccc4c3)ccc21.O=C(O)C(F)(F)F,35%
4,Cc1cc(O)cc(C)c1C[C@H](N)C(=O)N[C@@H]1CCN(C(=O)c2ccccc2)c2ccc(CN3CCc4ccccc4C3)cc21.O=C(O)C(F)(F)F,inactive

# System: not listed separately
# Assay: Lipophilicity, log P of the compound
# Type: physicochemical
# Conditions: octanol/water
row,SMILES,logP
1,Cc1cc(O)cc(C)c1C[C@H](N)C(=O)N[C@@H]1CCN(C(=O)c2ccccc2)c2ccc(Cc3ccc4c(c3)OCCO4)cc21.O=C(O)C(F)(F)F,4.4
2,Cc1cc(O)cc(C)c1C[C@H](N)C(=O)N[C@@H]1CCNc2ccc(Cc3ccccc3)cc21.O=C(O)C(F)(F)F,3.8
3,Cc1cc(O)cc(C)c1C[C@H](N)C(=O)N[C@@H]1CCN(C(=O)C2CC2)c2ccc(Cc3ccc4ccccc4c3)cc21,5.1
4,CC(=O)N1CC[C@@H](NC(=O)[C@@H](N)Cc2c(C)cc(O)cc2C)c2cc(Cc3cnc4ccccc4c3)ccc21.O=C(O)C(F)(F)F,3.2
5,Cc1cc(O)cc(C)c1C[C@H](N)C(=O)N[C@@H]1CCN(C(=O)c2ccccc2)c2ccc(CN3CCc4ccccc4C3)cc21.O=C(O)C(F)(F)F,4.5

# Organism: Rattus norvegicus
# Assay: Selectivity ratio of Ki for rat delta opioid receptor expressed in rat C6 cell membranes to Ki for rat mu opioid receptor expressed in rat C6 cell membranes
# Type: cell-based
# Conditions: not given
# How it was run: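 Competition binding against 0.2 nM [3H]-diprenorphine, using C6 membranes expressing rat MOR or rat DOR (20 μg protein/tube). Run in 50 mM Tris-HCl pH 7.4, 1 h at room temperature with shaking, then filtration and scintillation counting. Nonspecific binding with 10 μM naloxone.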
row,SMILES,Ratio Ki
1,Cc1cc(O)cc(C)c1C[C@H](N)C(=O)N[C@@H]1CCN(C(=O)c2ccccc2)c2ccc(Cc3ccc4c(c3)OCCO4)cc21.O=C(O)C(F)(F)F,0.2
2,Cc1cc(O)cc(C)c1C[C@H](N)C(=O)N[C@@H]1CCN(C(=O)C2CC2)c2ccc(Cc3ccc4ccccc4c3)cc21,7
3,CC(=O)N1CC[C@@H](NC(=O)[C@@H](N)Cc2c(C)cc(O)cc2C)c2cc(Cc3cnc4ccccc4c3)ccc21.O=C(O)C(F)(F)F,1
4,Cc1cc(O)cc(C)c1C[C@H](N)C(=O)N[C@@H]1CCN(C(=O)c2ccccc2)c2ccc(CN3CCc4ccccc4C3)cc21.O=C(O)C(F)(F)F,11

# System: Mus musculus
# Assay: Antinociceptive activity in C57BL/6 mouse assessed as increase in latency to tail withdrawal by measuring time of action at 10 mg/kg, ip administered as bolus dose by warm water tail withdrawal assay
# Type: functional
# Conditions: not given
# How it was run: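 Male C57BL/6 mice; saline ip, baseline 30 min later, then single 10 mg/kg ip bolus in 5% DMSO/saline. Tail withdrawal in 50°C water (20 s cutoff) at 5, 15, 30 min and every 30 min until return to baseline; duration = time from dosing to baseline return, done only for fully active compounds.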
row,SMILES,Time [min]
1,Cc1cc(O)cc(C)c1C[C@H](N)C(=O)N[C@@H]1CCNc2ccc(Cc3ccccc3)cc21.O=C(O)C(F)(F)F,120

# Biological target: T3, Kappa-type opioid receptor
# Assay: Agonist activity at human kappa opioid receptor expressed in CHO cell membranes assessed as stimulation of [35S]GTPgammaS binding measured after 1 hr
# Type: functional
# Conditions: cho
row,SMILES,EC50
1,CC(=O)N1CC[C@@H](NC(=O)[C@@H](N)Cc2c(C)cc(O)cc2C)c2cc(Cc3cnc4ccccc4c3)ccc21.O=C(O)C(F)(F)F,Not Active
2,Cc1cc(O)cc(C)c1C[C@H](N)C(=O)N[C@@H]1CCN(C(=O)c2ccccc2)c2ccc(CN3CCc4ccccc4C3)cc21.O=C(O)C(F)(F)F,Not Active

# Same assay, conditions: read-out: EC50
row,SMILES,EC50 [nM]
1,Cc1cc(O)cc(C)c1C[C@H](N)C(=O)N[C@@H]1CCN(C(=O)c2ccccc2)c2ccc(Cc3ccc4c(c3)OCCO4)cc21.O=C(O)C(F)(F)F,> 500
2,Cc1cc(O)cc(C)c1C[C@H](N)C(=O)N[C@@H]1CCN(C(=O)C2CC2)c2ccc(Cc3ccc4ccccc4c3)cc21,> 500

# Biological target: T3, Kappa-type opioid receptor
# Assay: Displacement of [3H]diprenorphine from human kappa opioid receptor expressed in CHO cell membranes measured after 1 hr by liquid scintillation counting method
# Conditions: not given
# How it was run: as §3
row,SMILES,Ki [nM]
1,Cc1cc(O)cc(C)c1C[C@H](N)C(=O)N[C@@H]1CCN(C(=O)c2ccccc2)c2ccc(Cc3ccc4c(c3)OCCO4)cc21.O=C(O)C(F)(F)F,240
2,Cc1cc(O)cc(C)c1C[C@H](N)C(=O)N[C@@H]1CCN(C(=O)C2CC2)c2ccc(Cc3ccc4ccccc4c3)cc21,117
3,CC(=O)N1CC[C@@H](NC(=O)[C@@H](N)Cc2c(C)cc(O)cc2C)c2cc(Cc3cnc4ccccc4c3)ccc21.O=C(O)C(F)(F)F,53
4,Cc1cc(O)cc(C)c1C[C@H](N)C(=O)N[C@@H]1CCN(C(=O)c2ccccc2)c2ccc(CN3CCc4ccccc4C3)cc21.O=C(O)C(F)(F)F,160
